Results taken from ChEMBL document CHEMBL1123696, “1H NMR study of degradation mechanisms of oxacephem derivatives with various 3'-substituents in alkaline solution” (J Med Chem, 1987).

Assay: Pseudo first order rate constant of the beta-lactam ring cleavage determined from 1H NMR spectra
Type: ADME
In short: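 Oxacephem (about 1×10^-2 M initial) in 0.2 M deuteriated carbonate buffer, pD 10.4, μ = 0.5, held at 35 ± 0.5 °C. β-Lactam loss followed by 1H NMR with 64 acquisitions per spectrum. Pseudo-first-order constant from regression of residual oxacephem fraction against time in hours.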

| Structure (SMILES) | k obs |
| --- | --- |
| CO[C@@]1(NC(=O)Cc2ccccc2)C(=O)N2C(C(=O)[O-])=C(C)CO[C@@H]21.[Na+] | 0.0484 h⁻¹ |
| CO[C@@]1(NC(=O)Cc2ccccc2)C(=O)N2C(C(=O)[O-])=C(CSC)CO[C@@H]21.[Na+] | 0.11 h⁻¹ |
| CO[C@@]1([N-]C(=O)Cc2ccccc2)C(=O)N2C(C(=O)[O-])=C(C[n+]3ccccc3)CO[C@@H]21.[Na+] | 1.39 h⁻¹ |
| CO[C@@]1(NC(=O)Cc2ccccc2)C(=O)N2C(C(=O)[O-])=C(COC(C)=O)CO[C@@H]21.[Na+] | 0.255 h⁻¹ |
| COCC1=C(C(=O)[O-])N2C(=O)[C@](NC(=O)Cc3ccccc3)(OC)[C@H]2OC1.[Na+] | 0.204 h⁻¹ |
| CO[C@@]1(NC(=O)Cc2ccccc2)C(=O)N2C(C(=O)[O-])=C(CSc3nnnn3C)CO[C@@H]21.[Na+] | 0.192 h⁻¹ |
| CO[C@@]1(NC(=O)Cc2ccccc2)C(=O)N2C(C(=O)[O-])=C(COC(N)=O)COC21.[Na+] (some centres undefined) | 0.45 h⁻¹ |
| CO[C@@]1(NC(=O)Cc2ccccc2)C(=O)N2C(C(=O)[O-])=C(CC#N)CO[C@@H]21.[Na+] | 0.289 h⁻¹ |
| CO[C@@]1(NC(=O)Cc2ccccc2)C(=O)N2C(C(=O)[O-])=C(CO)CO[C@@H]21.[Na+] | 0.164 h⁻¹ |

Assay: Pseudo first order rate constant of the beta-lactam ring cleavage determined from 1H NMR spectra; value is corrected for parallel correction.
Type: ADME
In short: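 Degradation in 0.2 M deuteriated carbonate buffer, pD 10.4, μ = 0.5, 35 °C, oxacephem about 1×10^-2 M. Time courses of parent and products were recorded by 1H NMR. Rate constants came from kinetic analysis of a parallel-reaction scheme fitted to the experimental curves, which separates the OH− contribution to β-lactam cleavage.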

| Structure (SMILES) | k obs |
| --- | --- |
| CO[C@@]1(NC(=O)Cc2ccccc2)C(=O)N2C(C(=O)[O-])=C(COC(C)=O)CO[C@@H]21.[Na+] | 0.308 h⁻¹ |

Assay: Pseudo first order rate constant of the beta-lactam ring cleavage determined from UV spectra (pH 10, 35 degree C)
Type: ADME
In short: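 Oxacephem at about 7.5×10^-5 M initial in 0.008 M carbonate buffer, μ = 0.1, 35.0 ± 0.2 °C. Loss of UV absorbance near 260 nm recorded continuously over time. Pseudo-first-order constant for β-lactam cleavage obtained by the Guggenheim method.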

| Structure (SMILES) | k obs |
| --- | --- |
| CO[C@@]1(NC(=O)Cc2ccccc2)C(=O)N2C(C(=O)[O-])=C(C)CO[C@@H]21.[Na+] | 0.0346 h⁻¹ |
| CO[C@@]1(NC(=O)Cc2ccccc2)C(=O)N2C(C(=O)[O-])=C(CSC)CO[C@@H]21.[Na+] | 0.101 h⁻¹ |
| CO[C@@]1([N-]C(=O)Cc2ccccc2)C(=O)N2C(C(=O)[O-])=C(C[n+]3ccccc3)CO[C@@H]21.[Na+] | 1.26 h⁻¹ |
| CO[C@@]1(NC(=O)Cc2ccccc2)C(=O)N2C(C(=O)[O-])=C(COC(C)=O)CO[C@@H]21.[Na+] | 0.285 h⁻¹ |
| COCC1=C(C(=O)[O-])N2C(=O)[C@](NC(=O)Cc3ccccc3)(OC)[C@H]2OC1.[Na+] | 0.144 h⁻¹ |
| CO[C@@]1(NC(=O)Cc2ccccc2)C(=O)N2C(C(=O)[O-])=C(CSc3nnnn3C)CO[C@@H]21.[Na+] | 0.204 h⁻¹ |
| CO[C@@]1(NC(=O)Cc2ccccc2)C(=O)N2C(C(=O)[O-])=C(COC(N)=O)COC21.[Na+] (some centres undefined) | 0.23 h⁻¹ |
| CO[C@@]1(NC(=O)Cc2ccccc2)C(=O)N2C(C(=O)[O-])=C(CC#N)CO[C@@H]21.[Na+] | 0.234 h⁻¹ |
| CO[C@@]1(NC(=O)Cc2ccccc2)C(=O)N2C(C(=O)[O-])=C(CO)CO[C@@H]21.[Na+] | 0.139 h⁻¹ |
